According to ChEMBL document CHEMBL1123978, “Synthesis and antineoplastic evaluation of 1,4-bis(aminoalkanamido)-9,10-anthracenediones” (J Med Chem, 1988):
≈ marks a conversion by molar mass, not a printed value.

Legend:
[1] = tested on: P338; experiment: Ratio of medium survival time expressed as percent of untreated controls(dose 1.25 mg/kg); assay type: functional, Mus musculus
Summary of the method: (§1)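 BDF1 mice inoculated ip on day 0 with 10^6 P388 lymphocytic leukemia cells. Drug given ip on days 1–5 following NCI protocols, at the dose stated. Eight mice per treatment group. Mean survival time was computed per group, and % T/C = (MST treated/MST control) × 100.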

[2] = tested on: P338; experiment: Survivor recorded on day 4 after day of first injection as a measure of drug toxicity (dose 10 mg/kg); 8/8; assay type: functional, Mus musculus
[3] = tested on: HeLa; experiment: Effective concentration required to inhibit by 50% the growth of HeLa S3 cells; assay type: functional, cell-based; details: Homo sapiens
Summary of the method: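 HeLa S3 cultures were given compounds dissolved in water, at final concentrations of 0.005–5 μg/mL in the incubation medium. EC50 is the concentration that inhibited the increment of cellular protein by 50%, read from dose-response curves.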

[4] = tested on: L1210; experiment: Effective concentration required to inhibit by 50% the growth of L1210 cells; assay type: functional, cell-based; details: Mus musculus
Summary of the method: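 Mouse L1210 leukemia cells were grown in RPMI 1640 with 5% fetal calf serum, penicillin and streptomycin at 37 °C in humidified air–5% CO2, and seeded at 5 × 10⁴ cells/mL. Compounds dissolved in 50% ethanol were added at four concentrations. EC50 is the concentration giving 50% growth inhibition after 48 h, measured by cell protein content.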

[5] = tested on: P338; experiment: Survivor recorded on day 4 after day of first injection as a measure of drug toxicity (dose 5 mg/kg); 8/8; assay type: functional, Mus musculus
[6] = tested on: P338; experiment: Survivor recorded on day 4 after day of first injection as a measure of drug toxicity (dose 40 mg/kg); 8/8; assay type: functional, Mus musculus
[7] = tested on: P338; experiment: Ratio of medium survival time expressed as percent of untreated controls (dose 5 mg/kg); assay type: functional, Mus musculus; summary of the method: as §1
[8] = tested on: P338; experiment: Ratio of medium survival time expressed as percent of untreated controls (dose 20 mg/kg); assay type: functional, Mus musculus; summary of the method: as §1
[9] = tested on: P338; experiment: Survivor recorded on day 4 after day of first injection as a measure of drug toxicity (dose 20 mg/kg); 8/8; assay type: functional, Mus musculus
[10] = tested on: P338; experiment: Ratio of medium survival time expressed as percent of untreated controls (dose 2.5 mg/kg); assay type: functional, Mus musculus; summary of the method: as §1
[11] = tested on: P338; experiment: Ratio of medium survival time expressed as percent of untreated controls(dose 40 mg/kg); Toxic; assay type: functional, organism-based; parameters: dose 40 mg/kg; details: Mus musculus, at 40 mg/kg; summary of the method: as §1
[12] = tested on: P338; experiment: Ratio of medium survival time expressed as percent of untreated controls (dose 10 mg/kg); assay type: functional, Mus musculus; summary of the method: as §1
[13] = tested on: P338; experiment: Survivor recorded on day 4 after day of first injection as a measure of drug toxicity (dose 2.5 mg/kg); 8/8; assay type: functional, Mus musculus
[14] = tested on: P338; experiment: Survivor recorded on day 4 after day of first injection as a measure of drug toxicity(dose 1.25 mg/kg); 8/8; assay type: functional, Mus musculus
[15] = tested on: P338; experiment: Ratio of medium survival time expressed as percent of untreated controls (dose 12.5 mg/kg); assay type: functional, Mus musculus; summary of the method: as §1
[16] = tested on: P338; experiment: Survivor recorded on day 4 after day of first injection as a measure of drug toxicity (dose 1.6 mg/kg); 8/8; assay type: functional, Mus musculus
[17] = tested on: P338; experiment: Survivor recorded on day 4 after day of first injection as a measure of drug toxicity (dose 50 mg/kg); 0/8; assay type: functional, Mus musculus
[18] = tested on: P338; experiment: Ratio of medium survival time expressed as percent of untreated controls (dose 25 mg/kg); Toxic; assay type: functional, organism-based; parameters: dose 25 mg/kg; details: Mus musculus, at 25 mg/kg
[19] = tested on: P338; experiment: Survivor recorded on day 4 after day of first injection as a measure of drug toxicity (dose 25 mg/kg); 6/8; assay type: functional, Mus musculus
[20] = tested on: P338; experiment: Survivor recorded on day 4 after day of first injection as a measure of drug toxicity (dose 3.12 mg/kg); 8/8; assay type: functional, Mus musculus
[21] = tested on: P338; experiment: Ratio of medium survival time expressed as percent of untreated controls (dose 6.25 mg/kg); assay type: functional, Mus musculus; summary of the method: as §1
[22] = tested on: P338; experiment: Ratio of medium survival time expressed as percent of untreated controls (dose 3.12 mg/kg); assay type: functional, Mus musculus; summary of the method: as §1
[23] = tested on: P338; experiment: Survivor recorded on day 4 after day of first injection as a measure of drug toxicity (dose 12.5 mg/kg); 8/8; assay type: functional, Mus musculus
[24] = tested on: P338; experiment: Survivor recorded on day 4 after day of first injection as a measure of drug toxicity (dose 6.25 mg/kg); 8/8; assay type: functional, Mus musculus
[25] = tested on: P338; experiment: Ratio of medium survival time expressed as percent of untreated controls (dose 1.6 mg/kg); assay type: functional, Mus musculus; summary of the method: as §1
[26] = tested on: P338; experiment: Survivor recorded on day 4 after day of first injection as a measure of drug toxicity(dose 3.12 mg/kg); 6/6; assay type: functional, Mus musculus
[27] = tested on: P338; experiment: Ratio of medium survival time expressed as percent of untreated controls(dose 12.5 mg/kg); assay type: functional, Mus musculus; summary of the method: as §1
[28] = tested on: P338; experiment: Survivor recorded on day 4 after day of first injection as a measure of drug toxicity(dose 25 mg/kg); 6/6; assay type: functional, Mus musculus
[29] = tested on: P338; experiment: Ratio of medium survival time expressed as percent of untreated controls(dose 3.12 mg/kg); assay type: functional, Mus musculus; summary of the method: as §1
[30] = tested on: P338; experiment: Survivor recorded on day 4 after day of first injection as a measure of drug toxicity(dose 12.5 mg/kg); 6/6; assay type: functional, Mus musculus
[31] = tested on: P338; experiment: Survivor recorded on day 4 after day of first injection as a measure of drug toxicity(dose 6.25 mg/kg); 6/6; assay type: functional, Mus musculus
[32] = tested on: P338; experiment: Ratio of medium survival time expressed as percent of untreated controls(dose 25 mg/kg); assay type: functional, Mus musculus; summary of the method: as §1
[33] = tested on: P338; experiment: Ratio of medium survival time expressed as percent of untreated controls(dose 6.25 mg/kg); assay type: functional, Mus musculus; summary of the method: as §1
[34] = tested on: P338; experiment: Ratio of medium survival time expressed as percent of untreated controls(dose 1.5 mg/kg); assay type: functional, Mus musculus; summary of the method: as §1
[35] = tested on: P338; experiment: Survivor recorded on day 4 after day of first injection as a measure of drug toxicity(dose 3.12 mg/kg); 8/8; assay type: functional, Mus musculus
[36] = tested on: P338; experiment: Survivor recorded on day 4 after day of first injection as a measure of drug toxicity(dose 25 mg/kg); 8/8; assay type: functional, Mus musculus
[37] = tested on: P338; experiment: Survivor recorded on day 4 after day of first injection as a measure of drug toxicity(dose 12.5 mg/kg); 8/8; assay type: functional, Mus musculus
[38] = tested on: P338; experiment: Ratio of medium survival time expressed as percent of untreated controls(dose 50 mg/kg); assay type: functional, Mus musculus; summary of the method: as §1
[39] = tested on: P338; experiment: Survivor recorded on day 4 after day of first injection as a measure of drug toxicity(dose 50 mg/kg); 8/8; assay type: functional, Mus musculus
[40] = tested on: P338; experiment: Survivor recorded on day 4 after day of first injection as a measure of drug toxicity(dose 6.25 mg/kg); 8/8; assay type: functional, Mus musculus
[41] = tested on: P338; experiment: Survivor recorded on day 4 after day of first injection as a measure of drug toxicity(dose 1.5 mg/kg); 8/8; assay type: functional, Mus musculus

**Q.** What does the source list for `CNCCC(=O)Nc1ccc(NC(=O)CCNC)c2c1C(=O)c1ccccc1C2=O`?
**A.** T/C [1]: 110%; Survival [2]: 8; EC50 [3]: 0.08 µg/mL (≈ 0.196 µM); EC50 [4]: 1.28 µg/mL (≈ 3.13 µM); Survival [5]: 8; Survival [6]: 8; T/C [7]: 130%; T/C [8]: 120%; Survival [9]: 8; T/C [10]: 120%; T/C [11]: Toxic; T/C [12]: 130%; Survival [13]: 8; Survival [14]: 8

**Q.** Which results are given for `CN(C)CCC(=O)Nc1ccc(NC(=O)CCN(C)C)c2c1C(=O)c1ccccc1C2=O`?
**A.** T/C [15]: 100%; Survival [16]: 8; Survival [17]: 0; EC50 [3]: 0.05 µg/mL (≈ 0.115 µM); EC50 [4]: 0.36 µg/mL (≈ 0.825 µM); T/C [18]: Toxic; Survival [19]: 6; Survival [20]: 8; T/C [21]: 100%; T/C [22]: 91%; Survival [23]: 8; Survival [24]: 8; T/C [25]: 91%

**Q.** With `O=C(CNCCO)Nc1ccc(NC(=O)CNCCO)c2c1C(=O)c1ccccc1C2=O` as the compound, how does the EC50 [3] read?
**A.** Its EC50 is 1.41 µg/mL (≈ 3.2 µM).

**Q.** And the EC50 [4]?
**A.** The EC50 was > 5 µg/mL.

**Q.** With `O=C1c2c(O)ccc(O)c2C(=O)c2c(NCCNCCO)ccc(NCCNCCO)c21` [MITOXANTRONE] as the compound, how does the EC50 [3] read?
**A.** The EC50 was 0.55 µg/mL (≈ 1.24 µM).

**Q.** What about the EC50 [4] of the same compound?
**A.** The EC50 was > 5 µg/mL.

**Q.** How did the EC50 [3] turn out when `O=C1c2ccccc2C(=O)c2c(NCCNCCO)ccc(NCCNCCO)c21` [AMETANTRONE] was run?
**A.** The EC50 was 0.17 µg/mL (≈ 0.412 µM).

**Q.** What about the Survival [26] of the same compound?
**A.** The Survival was 6.

**Q.** What about the EC50 [4] of the same compound?
**A.** The EC50 was 1.77 µg/mL (≈ 4.29 µM).

**Q.** And the T/C [27]?
**A.** Its T/C is 300%.

**Q.** And the Survival [28]?
**A.** The Survival was 6.

**Q.** What about the T/C [29] of the same compound?
**A.** The T/C was 190%.

**Q.** And the Survival [30]?
**A.** Its Survival is 6.

**Q.** What about the Survival [31] of the same compound?
**A.** The Survival was 6.

**Q.** And the T/C [32]?
**A.** Its T/C is 200%.

**Q.** What about the T/C [33] of the same compound?
**A.** Its T/C is 210%.

**Q.** Which EC50 [3] does the source give for `CN(C)CC(=O)Nc1ccc(NC(=O)CN(C)C)c2c1C(=O)c1ccccc1C2=O` here?
**A.** The EC50 was 0.39 µg/mL (≈ 0.955 µM).

**Q.** And the EC50 [4]?
**A.** Its EC50 is 2.26 µg/mL (≈ 5.53 µM).

**Q.** What does the source list for `CNCC(=O)Nc1ccc(NC(=O)CNC)c2c1C(=O)c1ccccc1C2=O`?
**A.** T/C [34]: 100%; Survival [35]: 8; Survival [36]: 8; Survival [37]: 8; EC50 [3]: 0.14 µg/mL (≈ 0.368 µM); EC50 [4]: 0.79 µg/mL (≈ 2.08 µM); T/C [38]: 111%; T/C [27]: 100%; T/C [29]: 100%; Survival [39]: 8; T/C [32]: 100%; Survival [40]: 8; T/C [33]: 111%; Survival [41]: 8
